Measurements reported in BindingDB's records for doi:10.1016/j.bmcl.2013.01.031 (Birla Institute of Technology, 2013).

Biological target: O-acetylserine sulfhydrylase (Mycobacterium tuberculosis (strain ATCC 25618 / H37Rv), UniProt P9WP55)
Test: Inhibition of Mycobacterium tuberculosis CysK1 using O-acetyl-L-serine as substrate assessed as L-cycteine formation after 5 mins by spectrophotometric analysis
In short: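 Dose–response: serial 1:3 dilutions prepared in 50% DMSO (final DMSO 5%). Final mix was 100 mM MOPS pH 7.0, 2 mM O-acetyl-L-serine, […] CysK1, preincubated 5 min at room temperature. The reaction was started with sodium sulphide (final 1 mM). Aliquots taken at time intervals were assayed for L-cysteine by acid-ninhydrin. Specific activity vs concentration was fitted to a sigmoid for IC50.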

Row | Structure (SMILES) | IC50 [µM]
1 | O=C1Nc2c(c(=O)nc3sc([N+](=O)[O-])cn23)C(c2ccccc2C(F)(F)F)N1 (configuration not stated) | 17.7
2 | Cc1ccccc1C1NC(=S)Nc2c1c(=O)nc1sc([N+](=O)[O-])cn21 (configuration not stated) | 17.7
